In ChEMBL document CHEMBL1149473, “Anti-AIDS agents 69. Moronic acid and other triterpene derivatives as novel potent anti-HIV agents” (J Med Chem, 2006):
Active and inactive are the calls of the source. The calls are words filed in the database; no cut-off is given here.

Assays:
H9 [1] = assay: Cytotoxicity against human H9 lymphocytes; assay type: functional, cell-based
In short: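 Mock-infected H9 cells were treated in parallel with the antiviral plates under identical conditions, without virus, and were read by XTT on day 6. IC50 = concentration toxic to 50% of mock-infected cells.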

H9 [2] = assay: Antiviral activity against HIV1 3B in H9 lymphocytes; assay type: functional, cell-based; conditions: for EC50: Homo sapiens
In short: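 HIV-1 IIIB isolate (125 TCID50) added to H9 cells at 3 × 10⁵ cells/mL in RPMI 1640 with 10% fetal calf serum and L-glutamine, 37 °C, 5% CO2. Media replaced on days 1 and 4 postinfection. Supernatant p24 antigen capture on day 6. EC50 = concentration suppressing replication by 50%. AZT run as positive control each experiment.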

[3] = Therapeutic index, IC50 for H9/EC50 for HIV 3B; assay type: cell-based; conditions: human, H9 cells; read-out: Ratio IC50/EC50
In short: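 Therapeutic index is IC50 divided by EC50. IC50 is the XTT toxicity in mock-infected H9 cells. EC50 is the 50% suppression of p24 in HIV-1 IIIB-infected H9 cells at day 6.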

MT4 [4] = assay: Antiviral activity against HIV1 NL4-3 in MT4 cells; assay type: functional, cell-based; conditions: for EC50: Homo sapiens, NL4-3, MT4
In short: (§1)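 MT4 cells were infected with HIV-1 at MOI 0.01 using the strain named in the line. NL4-3 is a T-cell adapted X4 wild-type virus. PI-R is M46I/L63P/V82T/I84V, resistant to multiple protease inhibitors. Supernatants were collected on day 4 postinfection for p24 ELISA. EC50 = concentration inhibiting replication by 50%.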

MT4 [5] = assay: Cytotoxicity against human MT4 cells; assay type: functional, cell-based
In short: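 Cytotoxicity was measured in MT4 cells and given as IC50, the concentration decreasing viable cell number by 50%.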

[6] = Therapeutic index, IC50 for MT-4/EC50 for HIV1 NL4-3; conditions: human, MT-4 cells
MT4 [7] = assay: Antiviral activity against HIV1 NL4-3 replication in human MT4 cells; assay type: functional, cell-based; conditions: NL4-3, MT4; in short: as §1
MT4 [8] = assay: Antiviral activity against HIV1 PI-R replication in human MT4 cells; assay type: functional, cell-based; in short: as §1
MT4 [9] = assay: Antiviral activity against HIV1 FHR2 replication in MT4 cells; assay type: functional, cell-based; conditions: Homo sapiens; in short: as §1
[10] = Inhibition of membrane fusion between HIV1 NL4-3 envelope gene expressing COS cells and TZM cells; assay type: functional, cell-based
In short: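 COS cells were electroporated with pSRHS carrying the HIV-1 NL4-3 envelope genes (2 µg per 10⁶ cells, 950 µF, 150 V) and cultured 1 day. They were then mixed with TZM cells (10⁴ COS : 10 × 10⁴ TZM) with compound at various concentrations, 37 °C, 24 h. Luciferase read-out. EC50 = 50% inhibition of envelope-mediated fusion.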

[11] = Cytotoxicity against COS-TZM fused cells; assay type: functional, cell-based
In short: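 Cytotoxicity was determined as IC50 in a one-day assay, matching the fusion assay duration. The highest concentration tested was 10 µg/mL.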

MT4 [12] = assay: Cytotoxicity against human MT4 cells at 5 uM; assay type: functional, cell-based
MT4 [13] = assay: Antiviral activity against HIV1 FHR2 replication in MT4 cells at 5 uM; assay type: functional, cell-based

For `CC1(C)C=C2[C@H]3CC[C@@H]4[C@@]5(C)CC[C@H](OC(=O)C(C)(C)CC(=O)O)C(C)(C)[C@@H]5CC[C@@]4(C)[C@]3(C)CC[C@@]2(C(=O)NCCCCCCCCCCC(=O)O)CC1`, the IC50 (H9 [1]) was > 32600 nM, the EC50 (H9 [2]) was 9300 nM and the selectivity ratio [3] was > 3.5. The Activity (MT4 [4]) was “inactive”.

With `CC(C)C[C@H](NC(=O)[C@@]1(C)CC[C@]2(C)CC[C@]3(C)C(=CC(=O)[C@@H]4[C@@]5(C)CC[C@H](OC(=O)CC(C)(C)C(=O)O)C(C)(C)[C@@H]5CC[C@]43C)[C@@H]2C1)C(=O)O` the Activity (H9 [2]) was “inactive” and the Activity (MT4 [4]) was “inactive”.

Molecule `C=C(C)[C@@H]1CC[C@]2(C(=O)NCCCCCCCCCCC(=O)O)CC[C@]3(C)[C@H](CC[C@@H]4[C@@]5(C)CC[C@H](OC(=O)CC(C)(C)C(=O)O)C(C)(C)[C@@H]5CC[C@]43C)[C@@H]12` has an IC50 (MT4 [5]) of 11000 nM, an EC50 (MT4 [4]) of 7 nM and a selectivity ratio [6] of 1570.

In the case of `CC(C)C[C@@H](CO)NC(=O)[C@]12CCC(C)(C)C=C1[C@H]1CC[C@@H]3[C@@]4(C)CC[C@H](OC(=O)CC(C)(C)C(=O)O)C(C)(C)[C@@H]4CC[C@@]3(C)[C@]1(C)CC2`, the IC50 (H9 [1]) is reported as > 42700 nM, the EC50 (H9 [2]) is reported as 17 nM and the selectivity ratio [3] is reported as > 2500. It also gave an IC50 (MT4 [5]) of 23500 nM, an EC50 (MT4 [4]) of 45 nM and an EC50 (MT4 [7]) of 45 nM. The EC50 (MT4 [8]) was 88 nM, the EC50 (MT4 [9]) was 2780 nM and the EC50 [10] was 5850 nM. For the same molecule, the IC50 [11] was > 14600 nM and the selectivity ratio [6] was 522.

With `C=C(C)[C@@H]1CC[C@]2(C(=O)N[C@@H](CC(C)C)C(=O)O)CC[C@]3(C)[C@H](CC[C@@H]4[C@@]5(C)CC[C@H](OC(=O)CC(C)(C)C(=O)O)C(C)(C)[C@@H]5CC[C@]43C)[C@@H]12` the IC50 (MT4 [5]) was 12200 nM, the EC50 (MT4 [4]) was 10 nM and the EC50 (MT4 [7]) was 10 nM. For the same molecule, the EC50 (MT4 [8]) was 6 nM, the EC50 (MT4 [9]) was 50 nM and the selectivity ratio [6] was > 1220.

For `CC(C)(CC(=O)O)CC(=O)O[C@H]1CC[C@]2(C)[C@H]3CC=C4[C@@H]5CC(C)(C)CC[C@]5(C(=O)O)CC[C@@]4(C)[C@]3(C)CC[C@H]2C1(C)C`, the Activity (H9 [2]) was “inactive” and the Activity (MT4 [4]) was “inactive”.

In the case of `C[C@H]1[C@H](C)CC[C@]2(C(=O)O)CC[C@]3(C)C(=CC[C@@H]4[C@@]5(C)CC[C@H](OC(=O)CC(C)(C)C(=O)O)C(C)(C)[C@@H]5CC[C@]43C)[C@H]12`, the IC50 (H9 [1]) is reported as 28500 nM, the EC50 (H9 [2]) is reported as 79 nM and the selectivity ratio [3] is reported as 360. For the same molecule, the IC50 (MT4 [5]) was 21000 nM, the EC50 (MT4 [4]) was 8300 nM and the selectivity ratio [6] was 2.5.

With `C=C(C)[C@@H]1CC[C@]2(C)CC[C@]3(C)[C@H](CC[C@@H]4[C@@]5(C)CC[C@H](OC(=O)CC(C)(C)C(=O)O)C(C)(C)[C@@H]5CC[C@]43C)[C@@H]12` the IC50 (H9 [1]) was > 45100 nM, the EC50 (H9 [2]) was 2600 nM and the selectivity ratio [3] was > 17.2. For the same molecule, the IC50 (MT4 [5]) was > 36100 nM, the EC50 (MT4 [4]) was 21600 nM and the selectivity ratio [6] was > 1.7.

With `CC(C)(CC(=O)O[C@H]1CC[C@]2(C)[C@H]3C(=O)C=C4[C@@H]5C[C@@](C)(C(=O)O)CC[C@]5(C)CC[C@@]4(C)[C@]3(C)CC[C@H]2C1(C)C)C(=O)O` the Activity (H9 [2]) was “inactive” and the Activity (MT4 [4]) was “inactive”.

For `C=C(C)[C@@H]1CC[C@]2(C(=O)O)CC[C@]3(C)[C@H](CC[C@@H]4[C@@]5(C)CC[C@H](OC(=O)CC(C)(C)C(=O)O)C(C)(C)[C@@H]5CC[C@]43C)[C@@H]12` [BEVIRIMAT], the IC50 (H9 [1]) was > 42800 nM, the EC50 (H9 [2]) was 7 nM and the selectivity ratio [3] was > 6250. The EC50 (MT4 [4]) was 96 nM, the IC50 (MT4 [12]) was > 5000 nM and the EC50 (MT4 [7]) was 96 nM. The EC50 (MT4 [8]) was 430 nM, the EC50 [10] was > 17100 nM and the IC50 [11] was > 17100 nM. The Activity (MT4 [13]) was “inactive” and the selectivity ratio [6] was > 52.

With `Cc1cn([C@H]2C[C@H](N=[N+]=[N-])[C@@H](CO)O2)c(=O)[nH]c1=O` [ZIDOVUDINE] the IC50 (MT4 [5]) was > 37500 nM, the EC50 (MT4 [7]) was 13 nM and the EC50 (MT4 [8]) was 19 nM. It also gave an EC50 (MT4 [9]) of 19 nM.

For `CC(C)C[C@H](NC(=O)[C@]12CCC(C)(C)C=C1[C@H]1CC[C@@H]3[C@@]4(C)CC[C@H](OC(=O)CC(C)(C)C(=O)O)C(C)(C)[C@@H]4CC[C@@]3(C)[C@]1(C)CC2)C(=O)O`, the IC50 (H9 [1]) was > 42700 nM, the EC50 (H9 [2]) was 15.6 nM and the selectivity ratio [3] was > 2740. The IC50 (MT4 [5]) was 22500 nM, the EC50 (MT4 [4]) was 8.5 nM and the EC50 (MT4 [7]) was 8.5 nM. The EC50 (MT4 [8]) was 21 nM, the EC50 (MT4 [9]) was 130 nM and the EC50 [10] was 3580 nM. For the same molecule, the IC50 [11] was > 14300 nM and the selectivity ratio [6] was 2650.

Molecule `CC1(C)C=C2[C@H]3CC[C@@H]4[C@@]5(C)CC[C@H](OC(=O)CC(C)(C)C(=O)O)C(C)(C)[C@@H]5CC[C@@]4(C)[C@]3(C)CC[C@@]2(C(=O)NCCCCCCCCCCC(=O)O)CC1` has an IC50 (H9 [1]) of 24000 nM, an EC50 (H9 [2]) of 7 nM and a selectivity ratio [3] of 3400. It also gave an IC50 (MT4 [5]) of 19500 nM, an EC50 (MT4 [4]) of 110 nM and an EC50 [10] of 5210 nM. For the same molecule, the IC50 [11] was > 13000 nM and the selectivity ratio [6] was 177.

Molecule `C[C@H]1[C@H](C)CC[C@]2(C(=O)O)CC[C@]3(C)C(=CC[C@@H]4[C@@]5(C)CC[C@H](OC(=O)CC(C)(C)CC(=O)O)C(C)(C)[C@@H]5CC[C@]43C)[C@H]12` has an IC50 (H9 [1]) of 28500 nM, an EC50 (H9 [2]) of 680 nM and a selectivity ratio [3] of 42. The Activity (MT4 [4]) was “inactive”.

With `CC1(C)CC[C@]2(C(=O)O)CC[C@]3(C)C(=CC[C@@H]4[C@@]5(C)CC[C@H](OC(=O)CC(C)(C)C(=O)O)C(C)(C)[C@@H]5CC[C@]43C)[C@@H]2C1` the IC50 (H9 [1]) was > 42700 nM, the EC50 (H9 [2]) was 320 nM and the selectivity ratio [3] was > 133. The IC50 (MT4 [5]) was 20200 nM, the EC50 (MT4 [4]) was 8300 nM and the selectivity ratio [6] was 2.4.

With `C=C(C)[C@@H]1CC[C@]2(C(=O)NCCCCCCCC(=O)N[C@@H](CC(C)C)[C@H](O)CC(=O)O)CC[C@]3(C)[C@H](CC[C@@H]4[C@@]5(C)CC[C@H](O)C(C)(C)[C@@H]5CC[C@]43C)[C@@H]12` the EC50 [10] was 8.6 nM and the IC50 [11] was > 13200 nM.
